The target of experiment [1] is D(2) dopamine receptor (Bos taurus) (UniProt P20288). Kind of experiment: Percentage of receptor in the low affinity form for the compound to Dopamine receptor D2 in absence of Gpp(NH)p. Format: functional. The procedure, abridged: (§1)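 Bovine striatal membranes (150-200 µg protein) were incubated with 0.2 nM [3H]spiroperidol and varying N-propylnorapomorphine, with or without 100 µM Gpp(NH)p and 100 nM peptidomimetic, plus 50 nM ketanserin, for 1 h at 22 °C, then GF/B filtered. Nonspecific binding was set with 1.0 µM (+)-butaclamol. A two-site fit gave high/low-affinity fractions; Ki values came via Cheng-Prusoff. Mean ± SEM of 3-4 experiments.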

Experiment [2] has the same target. Kind of experiment: Percentage of receptor in the low affinity form for the compound to Dopamine receptor D2 in presence of Gpp(NH)p. Format: functional. In outline: as §1
For experiment [3] the target is unchanged. Briefly: Percentage of receptor in the high affinity form for the compound to Dopamine receptor D2 in absence of Gpp(NH)p. Format: functional. In outline: as §1
Experiment [4] has the same target. Kind of experiment: Percentage of receptor in the high affinity form for the compound to Dopamine receptor D2 in presence of Gpp(NH)p. Format: functional. The procedure, abridged: as §1
Experiment [5] has the same target. Briefly: Percentage of receptor in the high affinity form for the compound to Dopamine receptor D2 in presence of Gpp(NH)p (pre treated with 1 uM). Format: functional.
Experiment [6] has the same target. Briefly: Percentage of receptor in the low affinity form for the compound in absence of Gpp(NH)p (Pre treated with 1 uM) to Dopamine receptor D2.
Experiment [7] shares this target. Briefly: Percentage of receptor in the low affinity form for the compound to Dopamine receptor D2 in presence of Gpp(NH)p (pre treated with 1 uM).
Experiment [8] shares this target. Briefly: Percentage of receptor in the high affinity form for the compound in absence of Gpp(NH)p (Pre treated with 1 uM) to Dopamine receptor D2.

Where a SMILES comes first, the peptide text is derived from it.

D(2) dopamine receptor (Bos taurus), sequence (P20288 whole entry): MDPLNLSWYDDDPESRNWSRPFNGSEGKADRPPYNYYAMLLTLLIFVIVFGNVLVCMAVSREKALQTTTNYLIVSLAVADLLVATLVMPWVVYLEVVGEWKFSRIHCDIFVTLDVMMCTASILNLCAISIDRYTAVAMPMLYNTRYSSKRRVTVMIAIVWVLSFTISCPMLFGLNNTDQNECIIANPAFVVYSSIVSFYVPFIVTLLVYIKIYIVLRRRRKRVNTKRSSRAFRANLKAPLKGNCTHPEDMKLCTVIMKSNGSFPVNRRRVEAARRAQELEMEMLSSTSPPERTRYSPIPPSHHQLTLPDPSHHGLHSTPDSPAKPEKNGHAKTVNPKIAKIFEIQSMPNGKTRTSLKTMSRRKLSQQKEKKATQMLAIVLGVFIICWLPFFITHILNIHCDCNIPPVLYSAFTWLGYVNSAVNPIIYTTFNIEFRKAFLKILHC

With `CC(C)C[C@@H](C(=O)NCC(N)=O)N1CC(=O)N2CCC[C@H]2C1=O`, the RL in experiment [1] came to 43.8%; in experiment [2], 81.2%. Besides, the figures for the RH in experiment [3] and in experiment [4] were 56.2% and 18.8%, respectively.

On to `NC(=O)[C@H]1CS[C@@H]2C[C@@H](N3CC(=O)N4CCC[C@H]4C3=O)C(=O)N12`, for which the RL in experiment [1] worked out at 51%; in experiment [2] it was 81.5%. In addition, the figures for the RH in experiment [3] and in experiment [4] were 49% and 18.5%, respectively.

Regarding `NC(=O)CN1CC[C@@H](N2CC(=O)N3CCC[C@H]3C2=O)C1=O`, the RL worked out at 55% in experiment [1] and 78% in experiment [2]. In addition, the figures for the RH in experiment [3] and in experiment [4] were 46% and 22%, respectively.

Turning to `CC(C)C[C@H](NC(=O)[C@@H]1CCCN1)C(=O)NCC(N)=O` (H-Pro-Leu-Gly-NH2), the RL in experiment [1] was determined as 51%; in experiment [2], 82%; in experiment [6], 41%; in experiment [7] it was 72%. For the same molecule, the RH in experiment [3] came to 49%; in experiment [4], 19%; in experiment [5], 32%; in experiment [8] it was 61%.

The record behind these values is ChEMBL document CHEMBL1130216, “Design, synthesis, and dopamine receptor modulating activity of diketopiperazine peptidomimetics of L-prolyl-L-leucylglycinamide” (J Med Chem, 1997).
